# Screens (PubChem)
# Compounds with a hit are over-represented: about 2.9% of the library has one in this group of screens.
# CAL PDZ FP-1 – human CAL PDZ-peptide interaction inhibition; Q9HD26; purified CAL PDZ, TMR-peptide fluorescence polarization, 1 h; inhibition, % at 20 µM; 0.02% of 330,000 active;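 active = highest replicate inhibition of at least 40%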;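 also: plate controls were DMSO neutral control wells for no effect and unlabeled competitor peptide control wells for full effect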
#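 Assay system – tagged CAL PDZ protein CerCALP, purified · Timing – 1 h at RT · Compound – single point, 20 µM · Measured by – fluorescence polarization from S- and P-plane intensities, G-factor corrected · Evaluation – inhibition from polarization loss · Probe or stimulus – TMR reporter peptide T*-PRC34 · Buffer or medium – pH 7.4 phosphate-saline buffer, reducing agent, detergent, IgG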
# ERAP1 inh – blocks human ERAP1 aminopeptidase activity | Q9NZ08 | recombinant ERAP1, Leu-AMC fluorescence, 60 min | inhibition, % at 10.7 µM | 0.15% of 340,000 active | AID 652197;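 active = mean replicate inhibition of at least 30%, or all replicates individually reaching that 30% level; inactive = mean below 30% and not every replicate reaching it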;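 also: 0% = neutral control wells and 100% = L-leucinethiol positive control wells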
# S100A4 inh HTS – inhibitors of human S100A4 binding to myosin IIA peptide; P26447; S100A4/TAMRA-MyoIIA peptide fluorescence polarization; inhibition, % at 10.7 µM; 0.14% of 360,000 active; AID 652163;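 active = mean inhibition of at least 70% across replicates, with every replicate also reaching that level; inconclusive = mean inhibition reaches 70% but some replicates fall short; inactive = mean inhibition below 70%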
# Target sequence (P26447 whole entry, looked up): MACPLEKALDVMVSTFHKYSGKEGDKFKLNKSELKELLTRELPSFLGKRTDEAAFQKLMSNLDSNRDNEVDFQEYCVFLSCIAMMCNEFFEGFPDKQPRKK
#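 Test system – S100A4 monomer (human) · Compound – single-point compound testing · Schedule – 5 min incubation before reading · Probe or stimulus – TAMRA-labelled myosin IIA heavy-chain peptide probe, 5 nM · Benchmarks – neutral control DMSO, positive control TFP · Medium – Calcium-containing HEPES buffer, pH 7.2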
# CAL PDZ FP-2 – blocks peptide binding to the human CAL PDZ domain; Q9HD26; 0.92% of 300,000 active; purified CAL PDZ, TMR-peptide fluorescence polarization, 1 h; AID 602252; inhibition, % at 24.9 µM;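 active = mean inhibition of at least 30% with at least half of replicates also reaching 30%; inconclusive = no clear call, values can overlap the other calls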;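 also: 0% = DMSO neutral control and 100% = excess unlabeled competitor peptide PRC23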
# SIRT5 block – blocks human SIRT5 desuccinylation of peptide. inhibition, % at 15 µM. AID 652115. 1.1% of 330,000 active. Purified SirT5, succinyl-peptide AMC, trypsin-coupled fluorescence. Q9NXA8; in the data active = inhibition above about 15%; inconclusive = no clear call, values can overlap the other calls
# Target sequence (Q9NXA8 whole entry, looked up): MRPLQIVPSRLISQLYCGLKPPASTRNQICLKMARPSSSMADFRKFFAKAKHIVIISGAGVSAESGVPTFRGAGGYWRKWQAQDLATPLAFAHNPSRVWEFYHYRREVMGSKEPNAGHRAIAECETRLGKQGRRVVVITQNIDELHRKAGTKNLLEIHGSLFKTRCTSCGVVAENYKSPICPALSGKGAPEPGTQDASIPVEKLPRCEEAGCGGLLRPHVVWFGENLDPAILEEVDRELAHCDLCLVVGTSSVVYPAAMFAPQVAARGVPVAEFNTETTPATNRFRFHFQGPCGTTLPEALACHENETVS
# DENV2 CPE – inhibitors of DENV2 cytopathic effect; DENV2-infected cells, cytopathic effect rescue, plate reader; CPE inhibition, % at 9.99 µM; 1.7% of 350,000 active; AID 651640; in the data active = CPE inhibition above about 20%, passing the limit was not always enough; inconclusive = no clear call, values can overlap the other calls; tested in BHK-21 cells;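 also: 0% = median of neutral control wells and 100% = median of positive control wells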
# Active calls of the source: *; u = inconclusive; x = no result given.
SMILES,CAL PDZ FP-1,ERAP1 inh,S100A4 inh HTS,CAL PDZ FP-2,SIRT5 block,DENV2 CPE
CC=Cc1ccc2n(c1=O)C[C@H]1[C@H](CO)[C@@H](C(=O)NCC)[C@@H]2N1C(C)=O (mixture of isomers),x,-0.7,-2.5,x,-13.8,9.0
CS(=O)(=O)N1CC(=O)N2[C@@H](CO)[C@H](c3ccc(C#CCC4CCCC4)cc3)[C@@H]2C1,x,-0.9,-29.3,x,-1.7,-9.8
COc1ccccc1C#Cc1ccc2c(c1)O[C@@H](CN(C)Cc1ccccc1)[C@H](C)CN([C@H](C)CO)S2(=O)=O,x,1.2,3.1,x,-0.9,7.3
C[C@H]1CN([C@@H](C)CO)C(=O)c2cccc(NC(=O)Nc3ccccc3)c2O[C@@H]1CN(C)S(=O)(=O)c1cn(C)cn1,x,-4.8,-0.1,x,7.7,46.6*
COc1cc(-c2nnc(-c3cc(OC)c(OC)c(OC)c3)o2)cc(OC)c1OC,-1.7,x,x,44.3*,x,x
O=C(C[C@H]1CC[C@@H](NC(=O)Nc2ccccc2F)[C@H](CO)O1)NCc1ccccc1,x,-2.2,0.0,x,-0.1,16.4
COCCn1c(=N)c(C(=O)NCc2ccco2)cc2c(=O)n3cc(C)ccc3nc21,0.4,65.9*,1.7,-2.1,x,1.7
CCC(=O)N1C[C@@H](C)[C@H](OC)CN(C)C(=O)c2ccc(NC(=O)Nc3ccc(Cl)cc3)cc2OC[C@@H]1C,x,x,-4.2,x,5.0,-1.9
COc1ccc(S(=O)(=O)N(C)C[C@@H]2Oc3cc(C#CC4CCCCC4)ccc3S(=O)(=O)N([C@@H](C)CO)C[C@@H]2C)cc1,x,-3.9,-0.4,x,1.4,-16.4
COCCn1c(C)cc(C2=NNC(=Nc3ccc(OC)cc3)SC2)c1C,0.4,x,x,-5.7,x,x
O=C(Nc1cc(C(F)(F)F)ccc1N1CCOCC1)c1ccncc1,-0.6,1.5,0.8,-2.4,-2.8,7.1
CC(C)(C(=O)N1CCC1(C)C(=O)NS(=O)(=O)c1cccc(Cl)c1)c1ccccc1 (centres undefined),x,3.0,-0.4,x,-3.3,43.7*
C[C@@H]1CN([C@H](C)CO)S(=O)(=O)c2ccc(Br)cc2O[C@H]1CN(C)S(=O)(=O)c1ccccc1,x,-0.1,-1.8,x,1.2,-4.8
Cc1ccc(/C=C2\SC(=S)N(CCC(=O)NNC(=O)c3ccc(O)cc3)C2=O)cc1,-4.6,-1.8,3.6,x,-2.7,-2.0
O=C(NCc1ccc(F)cc1)c1c2c(nc3ccccc13)CCN(Cc1ccccc1)C2,-1.6,x,x,57.4*,x,x
C[C@H](CO)N1C[C@H](C)[C@@H](CN(C)S(=O)(=O)c2ccc(F)cc2)Oc2cc(-c3cccc(F)c3)ccc2S1(=O)=O,x,3.5,17.2,x,16.7*,-4.8
Cc1ccc(S(=O)(=O)NCC[C@H]2CC[C@H](NC(=O)CCN3CCCCC3)[C@@H](CO)O2)cc1,x,-0.2,-13.0,x,1.4,-8.9
CC1CCN(CC(O)COC2CC(C)CC(C)(C)C2)CC1 (centres undefined),x,-0.1,-1.3,x,-1.7,2.2
CN(C)c1cccc(C(=O)NC2CCCc3ccccc32)c1 (centres undefined),-1.4,-1.9,-3.6,59.1*,-3.1,2.3
C[C@@H]1CN([C@@H](C)CO)C(=O)c2cc(-c3cncnc3)cnc2O[C@H]1CN(C)C(=O)Cc1ccccc1,x,-3.5,4.5,x,0.8,x
COc1cccc(CN(C)S(=O)(=O)c2cccs2)c1,-1.6,-1.2,-4.5,-3.2,1.8,24.8*
CCCC#Cc1ccc2c(c1)O[C@H](CN(C)C(=O)COC)[C@H](C)CN([C@H](C)CO)S2(=O)=O,x,1.0,5.2,x,9.3,-11.7
CCCNC(=O)N1CC2(CCN(CC3CCCC3)CC2)c2c([nH]c3cc(OC)ccc23)[C@H]1CO,x,-0.7,2.8,x,2.4,-0.5
O=C1NC(=O)/C(=C\c2ccc(O)cc2O)S1,0.0,6.2,4.5,51.8*,5.5,3.7
Cc1noc(C)c1NC(=O)N(C)C[C@H]1Oc2ncc(C#CC(C)C)cc2C(=O)N([C@@H](C)CO)C[C@H]1C,x,6.4,-6.3,x,0.0,53.4*
O=C1CC(C(=O)N2CCN(c3ccccn3)CC2)CN1Cc1ccccc1Cl (centres undefined),-2.5,-1.2,185.0*,-2.3,0.3,11.6
C[C@H](NC(=O)[C@@H]1[C@@H](CO)[C@@H]2Cn3c(cccc3=O)[C@H]1N2Cc1ccccc1)c1ccccc1,x,1.8,8.4,x,19.0*,-5.7
